Data on nine molecules can be found in ChEMBL document CHEMBL1127038 (J Med Chem, 1993).

Each structure is given as a SMILES string.

The species named for assay [1] is Cavia porcellus. As to the kind of experiment: Negative inotropic activity was calculated from log concentration/response curves. It is filed as functional. The procedure, abridged:
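Guinea pig left atrium driven at 1 Hz; decrease in developed tension measured. Potency is from log concentration/response curves by Litchfield–Wilcoxon probit analysis, n = 6-8.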

The species entered for assay [2] is Cavia porcellus. The assay can be described thus: Inhibition concentration of vasodilation was calculated from log concentration/response curves. The class given is functional. In a few lines:
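K⁺-depolarized guinea pig aortic strips, calcium-induced contraction. Potency is from log concentration/response curves by Litchfield–Wilcoxon probit analysis, n = 6-8.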

The species entered for assay [3] is Cavia porcellus. As to the kind of experiment: Nagative chronotropic activity was expressed as percent changes in atrial rate on guinea pig spontaneously beating isolated right atrium at 10 e-5 M. It is filed as functional, Cardiac atrium.
For assay [4], the species on record is Cavia porcellus. As to the kind of experiment: Negative chronotropic activity was calculated from log concentration/response curves. It is filed as functional.
Assay [5] is filed under the species Cavia porcellus. As to the kind of experiment: Nagative inotropic activity was expressed as percent changes in developed tension in isolated guinea pig left atrium at 10 e-5 M. The class given is functional, Cardiac atrium. In a few lines: (§1)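 Isolated guinea pig left atrium, electrically driven at 1 Hz. Developed tension measured at 10⁻⁵ M and given as percent change from control, mean ±SEM, n = 5-6.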

The species named for assay [6] is Cavia porcellus. The assay can be described thus: Percent inhibition of calcium-induced contraction on K+ -depolarized guinea pig aortic strips at 10 e-4 M. The class given is functional, Aorta. The procedure, abridged:
(§2)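 Guinea pig aortic strips depolarized with K⁺ and contracted by calcium. Inhibition of the calcium-induced contraction measured at 10⁻⁴ M, mean ±SEM, n = 6-7.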

For assay [7], the species on record is Cavia porcellus. As to the kind of experiment: Nagative inotropic activity was expressed as percent changes in developed tension in isolated guinea pig left atrium at 10E-5 M. The class given is functional, Cardiac atrium. The procedure, abridged: as §1
For assay [8], the species on record is Cavia porcellus. As to the kind of experiment: Nagative chronotropic activity was expressed as percent changes in atrial rate on guinea pig spontaneously beating isolated right atrium at 10E-5 M. It is filed as functional, Cardiac atrium.
For assay [9], the species on record is Cavia porcellus. The assay can be described thus: Percent inhibition of calcium-induced contraction on K+ -depolarized guinea pig aortic strips at 10E-4 M. It is filed as functional, Aorta. The procedure, abridged:
as §2

What is called IC50 is the concentration needed to halve the response being measured. In the case of `COc1ccc(CCN(C)CCCC(C#N)(c2ccc(OC)c(OC)c2)C(C)C)cc1OC` (stereo not drawn), the ED50 in assay [1] is 610 nM. In assay [2] (Cavia porcellus), the IC50 is 380 nM. Moreover, the Change in [3] was found to be 94%; in assay [5] it was 84%. Also, the ED30 in assay [4] was 70 nM.
One may read the Inhibition as the percentage by which the read-out fell short of the control. In the case of `COc1ccc(CCN(C)C2CCCC(C(C#N)(c3ccc(OC)c(OC)c3)C(C)C)C2)cc1OC` (stereo in doubt; 2a), in [1], the ED50 was 100 nM. The Inhibition in assay [6] turned out to be 37%. Also, the figures for the Change in assay [3] and in assay [5] were 78% and 84%, respectively. The ED30 in assay [4] was 75 nM.
In the same order, the values of `COc1ccc(CCN(C)C2CCCC(C(C#N)(c3ccc(OC)c(OC)c3)C(C)C)C2)cc1OC` (stereo in doubt; 2b) are 1300 nM, 30%, 93%, 75% and 230 nM.
`COc1ccc(CCN(C)C2CCCC(C(C#N)(c3ccc(OC)c(OC)c3)C(C)C)C2)cc1OC` (stereo in doubt; 2c): in assay [1], the ED50 was 60 nM. Besides, the IC50 in assay [2] is 18000 nM. Further, in assay [6], the Inhibition stood at 49%. Further, the results for the Change in [3] and in [5] were 89% and 86%, respectively. Moreover, in [4], the ED30 was 1300 nM.
In the case of `COc1ccc(CCN(C)C2CCCC(C(C#N)(c3ccc(OC)c(OC)c3)C(C)C)C2)cc1OC` (stereo in doubt; 2d), the ED50 in assay [1] was 200 nM. Moreover, the 50% inhibitory concentration (IC50) in assay [2] (Cavia porcellus) is 10000 nM. Further, the Inhibition in assay [6] amounted to 58%. Further, the figures for the Change in assay [3] and in [5] were 75% and 74%, respectively. Further, the ED30 in assay [4] was 420 nM.
For the molecule `COc1ccc(CCNC2CCCC(C(C#N)(c3ccc(OC)c(OC)c3)C(C)C)C2)cc1OC` (stereo in doubt; 7a), the Change came to 82% in assay [7] and 78% in assay [8]. Besides, the ED50 in [1] is 900 nM. For the same molecule, the IC50 in assay [2] is 17000 nM. For the same molecule, in [9], the Inhibition amounted to 62%. In assay [4], the ED30 was 2400 nM.
In the case of `COc1ccc(CCNC2CCCC(C(C#N)(c3ccc(OC)c(OC)c3)C(C)C)C2)cc1OC` (stereo in doubt; 7b), the Change was determined as 74% in assay [7] and 66% in [8]. In assay [1], the ED50 was 110 nM. Further, the Inhibition in assay [9] is on record as 35%. In assay [4], the ED30 is 60 nM.
In the same order, the values of `COc1ccc(CCNC2CCCC(C(C#N)(c3ccc(OC)c(OC)c3)C(C)C)C2)cc1OC` (stereo in doubt; 7c) are 70%, 64%, 660 nM, 40% and 1400 nM.
In the same order, the values of `COc1ccc(CCNC2CCCC(C(C#N)(c3ccc(OC)c(OC)c3)C(C)C)C2)cc1OC` (stereo in doubt; 7d) are 83%, 84%, 1100 nM, 56% and 370 nM.
